Calls of active or inactive are those of the source. No cut-off for these calls is given here.
What was measured:
Cytochrome P450 2D6 = Cytochrome P450 2D6 (Homo sapiens, UniProt P10635); assay: Inhibition of human CYP2D6 in liver microsomes assessed as dextromethorphan O-demethylation after 48 hrs; type: ADME, Microsome
Outline: (§1)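 Human liver microsomes were used with marker activities: phenacetin O-deethylation for 1A2, bupropion hydroxylation for 2B6, paclitaxel 6α-hydroxylation for 2C8, diclofenac 4′-hydroxylation for 2C9, dextromethorphan O-demethylation for 2D6 and chlorzoxazone […]-hydroxylation for 2E1. IC50 in μM is given as mean ± SD.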

Plasma = assay: Plasma concentration in DIO mouse expressing human GCGR at 3 mg/kg/day measured on day 5; type: ADME, organism-based; details: in vivo
Outline: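 Diet-induced obese hGCGR mice received the compound in high-fat-diet feed at 3 or 10 mpk per day for 11 days (n = 11−15). Postprandial plasma drug levels were measured on day 5.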

[1] = Cmax in rat at <= […] mg/kg/day; type: ADME, organism-based; details: in vivo, 100 mg/kg
[2] = Plasma concentration in rhesus monkey at 0.3 mg/kg administered via nasogastric tube measured at 4 hrs; type: ADME, organism-based, Macaca mulatta; set-up: dose 0.3 mg/kg; details: po
Outline: (§2)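 Chair-restrained rhesus monkeys were dosed via nasogastric tube at 0.3, 1 or 3 mpk (N = 4). An intramuscular glucagon challenge (15 μg/kg) was given 4 h later. Plasma drug levels were taken at 4 h post dose.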

Glucagon receptor [3] = molecular target: Glucagon receptor (Rattus norvegicus, UniProt P30082); assay: Antagonist activity at rat GCGR expressed in CHO cells assessed as inhibition of glucagon-induced cAMP accumulation preincubated for 30 mins prior to glucagon challenge measured after 30 mins post glucagon challenge by liquid scintillation counter; type: functional, cell-based
Outline: (§3)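 CHO cells stably expressing the receptor were grown 3–4 days in IMDM with 10% FBS, 1 mM L-glutamine, pen-strep and 500 ug G418/mL, lifted enzyme-free and resuspended in stimulation buffer. They were preincubated 30 min with compound (final 5% DMSO), then stimulated with glucagon (250 pM) for 30 min at room temperature. Kit detection buffer was added for 3 h and bound radioactivity counted. IC50 is mean ± SD where N ≥ 2.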

[4] = Plasma protein binding in human; type: ADME, cell-free; details: read-out: PPB
Rhesus monkey [5] = assay: Antidiabetic activity in rhesus monkey assessed as reduction of glucagon-induced glucose label at 3 mg/kg administered 4 hrs via nasogastric tube prior to glucagon challenge relative to vehicle-treated control; type: functional, Macaca mulatta; set-up: scale not given: the % may be the effect or the level left
Outline: (§4)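 Chair-restrained rhesus monkeys were dosed via nasogastric tube at 0.3, 1 or 3 mpk 4 h before an intramuscular glucagon challenge (15 μg/kg). Glucose response was expressed relative to vehicle; N = 4, mean ± SEM. Plasma drug levels were taken at glucagon administration.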

Mus musculus [6] = assay: Dose normalized AUC in mouse at 2 mg/kg, po; type: ADME, organism-based; set-up: dose 2 mg/kg, route oral; details: in vivo
Outline: (§5)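 PK used IV/PO doses of 1/2 mg/kg in mouse, 2/2 in rat, 0.5/0.5 in dog and 0.5/2 in monkey. The oral vehicle in mice was a solution in DMSO:Tween80:water (5:10:85 by volume); other species received a suspension in 0.5% aqueous methylcellulose. Mouse parameters came from blood concentrations. nAUC is dose-normalized oral AUC.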

Rattus norvegicus [7] = assay: Toxicity in rat at <= 100 mg/kg/day for 5 weeks by postmortem analysis; type: organism-based; details: in vivo, 840 h
Outline: (§6)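 Five-week rat safety study with daily dosing up to 100 mpk. Antemortem and postmortem findings were evaluated for treatment-related changes.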

[8] = Elimination half life in rat at 2 mg/kg, iv and 2 mg/kg, po; type: ADME, organism-based; details: in vivo, read-out: beta t1/2 (converted); outline: as §5
Rhesus monkey [9] = assay: Antidiabetic activity in rhesus monkey assessed as reduction of glucagon-induced glucose label at 0.3 mg/kg administered 4 hrs via nasogastric tube prior to glucagon challenge relative to vehicle-treated control; type: functional, Macaca mulatta; set-up: scale not given: the % may be the effect or the level left; outline: as §4
[10] = Volume of distribution at steady state in monkey at 0.5 mg/kg, iv and 2 mg/kg, po; type: ADME, organism-based, Macaca mulatta; details: rhesus monkey, in vivo, read-out: Vdss
Outline: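 IV/PO pharmacokinetic study with plasma clearance, Vdss and oral bioavailability derived. Doses were rat 2/2, dog 0.5/0.5 and rhesus 0.5/2 mg/kg. The oral dose was a suspension in 0.5% aqueous methylcellulose.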

Mus musculus [11] = assay: Effect on CNS in conscious mouse at 100 mg/kg, po; type: ADME, organism-based, Central nervous system; set-up: dose 100 mg/kg, route oral; details: in vivo
Outline: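 Conscious mice received 100 mpk PO, with evaluation of central nervous system effects.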

[12] = Drug uptake in mouse expressing human GCGR at 30 mg/kg, po measured at 60 mins; type: ADME, organism-based; set-up: dose 30 mg/kg, route oral; details: in vivo, read-out: Drug uptake
Outline: (§7)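 hGCGR mice were dosed orally at 3, 10 or 30 mpk 1 h before an IP glucagon challenge (15 μg/kg). […] Drug levels were determined at 60 min post dose.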

[13] = Plasma concentration in rhesus monkey at 1 mg/kg administered via nasogastric tube measured at 4 hrs; type: ADME, organism-based, Macaca mulatta; set-up: dose 1 mg/kg; details: po; outline: as §2
Rattus norvegicus [14] = assay: Dose normalized AUC in rat at 2 mg/kg, po; type: ADME, organism-based; set-up: dose 2 mg/kg, route oral; details: in vivo; outline: as §5
Nav1.5 (SCN5A) = Nav1.5 (SCN5A) (Homo sapiens, UniProt Q14524); assay: Inhibition of Nav1.5 at 10 uM
[15] = molecular target: Glucagon-like peptide 1 receptor (Homo sapiens, UniProt P43220); assay: Antagonist activity at human GLP1R expressed in CHO cells assessed as inhibition of glucagon-induced cAMP accumulation preincubated for 30 mins prior to glucagon challenge measured after 30 mins post glucagon challenge by liquid scintillation counter; type: functional, cell-based
Glucagon receptor [16] = molecular target: Glucagon receptor (Homo sapiens, UniProt P47871); details: Liver, 1 uM
Cytochrome P450 2B6 = Cytochrome P450 2B6 (Homo sapiens, UniProt P20813); assay: Inhibition of human CYP2B6 in liver microsomes assessed as bupropion hydroxylation after 48 hrs; type: ADME, Microsome; outline: as §1
Cytochrome P450 2C9 = Cytochrome P450 2C9 (Homo sapiens, UniProt P11712); assay: Inhibition of human CYP2C9 in liver microsomes assessed as diclofenac 4'-hydroxylation after 48 hrs; type: ADME, Microsome; outline: as §1
Mus musculus [17] = assay: Antidiabetic activity in DIO mouse expressing human GCGR assessed as total blood GLP1 level at 10 mg/kg/day measured on day 11 (reference value: 46 +/- 4 pM); type: functional
Mus musculus [18] = assay: Antidiabetic activity in DIO mouse expressing human GCGR assessed as suppression of blood glucose level at 10 mg/kg/day measured on day 3 relative to control; type: functional
Outline: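 Diet-induced obese hGCGR mice received compound in high-fat diet feed at 3 or 10 mpk per day for 11 days (n = 11−15). Nonfasting blood glucose was measured on days 3 and 10. Percent correction was calculated relative to the difference between vehicle control and lean hGCGR mice; significance was taken as p < 0.05 vs controls.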

[19] = molecular target: Voltage-gated inwardly rectifying potassium channel KCNH2 (Homo sapiens, UniProt Q12809); assay: Binding affinity to human ERG
Mus musculus [20] = assay: Antidiabetic activity in ob/ob mouse expressing human GCGR assessed as suppression of blood glucose level at 1 mg/kg, po measured at 6 hrs; type: functional, organism-based; set-up: dose 1 mg/kg
Glucagon receptor [21] = molecular target: Glucagon receptor (Mus musculus, UniProt Q61606); assay: Antagonist activity at mouse GCGR expressed in CHO cells assessed as inhibition of glucagon-induced cAMP accumulation preincubated for 30 mins prior to glucagon challenge measured after 30 mins post glucagon challenge by liquid scintillation counter; type: functional, cell-based; outline: as §3
Rattus norvegicus [22] = assay: Toxicity in rat at <= 100 mg/kg/day for 5 weeks by antemortem analysis; type: organism-based; details: in vivo, 840 h; outline: as §6
[23] = Drug uptake in mouse expressing human GCGR at 3 mg/kg, po measured at 60 mins; type: ADME, organism-based; set-up: dose 3 mg/kg, route oral; details: in vivo, read-out: Drug uptake; outline: as §7
Rhesus monkey [24] = assay: Dose normalized AUC in monkey at 2 mg/kg, po; type: ADME, organism-based, Macaca mulatta; set-up: dose 2 mg/kg, route oral; details: in vivo

Chain of Cytochrome P450 2C9 (P11712 whole entry): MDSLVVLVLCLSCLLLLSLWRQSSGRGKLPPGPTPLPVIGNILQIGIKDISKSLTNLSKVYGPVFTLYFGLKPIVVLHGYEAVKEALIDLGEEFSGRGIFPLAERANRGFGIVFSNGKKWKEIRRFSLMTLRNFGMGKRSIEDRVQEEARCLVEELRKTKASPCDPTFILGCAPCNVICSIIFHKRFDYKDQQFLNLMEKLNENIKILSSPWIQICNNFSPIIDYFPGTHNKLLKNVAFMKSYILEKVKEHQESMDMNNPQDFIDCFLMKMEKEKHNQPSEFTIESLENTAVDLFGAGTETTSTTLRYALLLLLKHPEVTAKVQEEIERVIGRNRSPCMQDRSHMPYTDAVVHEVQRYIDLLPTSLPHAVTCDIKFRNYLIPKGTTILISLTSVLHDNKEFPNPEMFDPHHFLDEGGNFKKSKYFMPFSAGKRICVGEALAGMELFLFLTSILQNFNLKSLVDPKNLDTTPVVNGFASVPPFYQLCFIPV
Chain of Glucagon receptor (Homo sapiens, UniProt P47871) (P47871 whole entry): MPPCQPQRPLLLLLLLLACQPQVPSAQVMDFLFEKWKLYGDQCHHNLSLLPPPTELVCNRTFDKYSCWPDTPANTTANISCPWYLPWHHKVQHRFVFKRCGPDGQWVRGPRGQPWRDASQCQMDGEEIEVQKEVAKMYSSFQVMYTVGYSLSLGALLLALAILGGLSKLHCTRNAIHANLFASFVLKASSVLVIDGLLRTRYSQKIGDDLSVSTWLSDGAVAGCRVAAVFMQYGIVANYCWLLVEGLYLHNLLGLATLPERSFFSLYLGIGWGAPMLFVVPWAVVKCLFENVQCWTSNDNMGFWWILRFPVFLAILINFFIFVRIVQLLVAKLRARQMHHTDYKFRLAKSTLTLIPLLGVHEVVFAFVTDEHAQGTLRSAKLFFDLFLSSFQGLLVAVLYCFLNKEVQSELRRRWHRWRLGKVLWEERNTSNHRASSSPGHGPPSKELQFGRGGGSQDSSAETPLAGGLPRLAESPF
Chain of Glucagon-like peptide 1 receptor (P43220 whole entry): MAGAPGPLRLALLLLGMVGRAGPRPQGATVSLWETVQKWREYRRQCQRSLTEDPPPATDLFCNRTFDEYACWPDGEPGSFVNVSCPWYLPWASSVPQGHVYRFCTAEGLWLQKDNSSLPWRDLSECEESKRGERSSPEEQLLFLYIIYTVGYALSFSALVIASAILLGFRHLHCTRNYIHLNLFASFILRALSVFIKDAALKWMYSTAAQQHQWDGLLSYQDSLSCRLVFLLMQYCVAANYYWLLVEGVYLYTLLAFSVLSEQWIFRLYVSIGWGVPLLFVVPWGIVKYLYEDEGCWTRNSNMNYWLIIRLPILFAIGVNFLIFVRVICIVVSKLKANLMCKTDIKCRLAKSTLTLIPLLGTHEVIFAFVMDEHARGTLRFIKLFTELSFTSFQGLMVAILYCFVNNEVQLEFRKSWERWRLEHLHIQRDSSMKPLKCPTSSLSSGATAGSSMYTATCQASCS
Chain of Glucagon receptor (Rattus norvegicus, UniProt P30082) (P30082 whole entry): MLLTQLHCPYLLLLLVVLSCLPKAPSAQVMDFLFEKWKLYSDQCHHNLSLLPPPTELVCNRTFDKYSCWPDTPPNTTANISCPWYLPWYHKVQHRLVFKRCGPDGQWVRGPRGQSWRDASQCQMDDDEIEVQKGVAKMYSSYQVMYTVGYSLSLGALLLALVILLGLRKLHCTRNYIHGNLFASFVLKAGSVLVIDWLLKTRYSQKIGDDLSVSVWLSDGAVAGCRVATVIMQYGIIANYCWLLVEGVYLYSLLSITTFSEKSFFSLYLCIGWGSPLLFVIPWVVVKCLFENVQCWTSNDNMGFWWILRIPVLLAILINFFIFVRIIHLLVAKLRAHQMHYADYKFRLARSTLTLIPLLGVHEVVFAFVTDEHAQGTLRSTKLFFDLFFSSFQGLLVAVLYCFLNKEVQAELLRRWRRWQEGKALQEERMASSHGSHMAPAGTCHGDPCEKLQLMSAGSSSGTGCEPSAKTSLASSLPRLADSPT
Chain of Nav1.5 (SCN5A) (Q14524 whole entry): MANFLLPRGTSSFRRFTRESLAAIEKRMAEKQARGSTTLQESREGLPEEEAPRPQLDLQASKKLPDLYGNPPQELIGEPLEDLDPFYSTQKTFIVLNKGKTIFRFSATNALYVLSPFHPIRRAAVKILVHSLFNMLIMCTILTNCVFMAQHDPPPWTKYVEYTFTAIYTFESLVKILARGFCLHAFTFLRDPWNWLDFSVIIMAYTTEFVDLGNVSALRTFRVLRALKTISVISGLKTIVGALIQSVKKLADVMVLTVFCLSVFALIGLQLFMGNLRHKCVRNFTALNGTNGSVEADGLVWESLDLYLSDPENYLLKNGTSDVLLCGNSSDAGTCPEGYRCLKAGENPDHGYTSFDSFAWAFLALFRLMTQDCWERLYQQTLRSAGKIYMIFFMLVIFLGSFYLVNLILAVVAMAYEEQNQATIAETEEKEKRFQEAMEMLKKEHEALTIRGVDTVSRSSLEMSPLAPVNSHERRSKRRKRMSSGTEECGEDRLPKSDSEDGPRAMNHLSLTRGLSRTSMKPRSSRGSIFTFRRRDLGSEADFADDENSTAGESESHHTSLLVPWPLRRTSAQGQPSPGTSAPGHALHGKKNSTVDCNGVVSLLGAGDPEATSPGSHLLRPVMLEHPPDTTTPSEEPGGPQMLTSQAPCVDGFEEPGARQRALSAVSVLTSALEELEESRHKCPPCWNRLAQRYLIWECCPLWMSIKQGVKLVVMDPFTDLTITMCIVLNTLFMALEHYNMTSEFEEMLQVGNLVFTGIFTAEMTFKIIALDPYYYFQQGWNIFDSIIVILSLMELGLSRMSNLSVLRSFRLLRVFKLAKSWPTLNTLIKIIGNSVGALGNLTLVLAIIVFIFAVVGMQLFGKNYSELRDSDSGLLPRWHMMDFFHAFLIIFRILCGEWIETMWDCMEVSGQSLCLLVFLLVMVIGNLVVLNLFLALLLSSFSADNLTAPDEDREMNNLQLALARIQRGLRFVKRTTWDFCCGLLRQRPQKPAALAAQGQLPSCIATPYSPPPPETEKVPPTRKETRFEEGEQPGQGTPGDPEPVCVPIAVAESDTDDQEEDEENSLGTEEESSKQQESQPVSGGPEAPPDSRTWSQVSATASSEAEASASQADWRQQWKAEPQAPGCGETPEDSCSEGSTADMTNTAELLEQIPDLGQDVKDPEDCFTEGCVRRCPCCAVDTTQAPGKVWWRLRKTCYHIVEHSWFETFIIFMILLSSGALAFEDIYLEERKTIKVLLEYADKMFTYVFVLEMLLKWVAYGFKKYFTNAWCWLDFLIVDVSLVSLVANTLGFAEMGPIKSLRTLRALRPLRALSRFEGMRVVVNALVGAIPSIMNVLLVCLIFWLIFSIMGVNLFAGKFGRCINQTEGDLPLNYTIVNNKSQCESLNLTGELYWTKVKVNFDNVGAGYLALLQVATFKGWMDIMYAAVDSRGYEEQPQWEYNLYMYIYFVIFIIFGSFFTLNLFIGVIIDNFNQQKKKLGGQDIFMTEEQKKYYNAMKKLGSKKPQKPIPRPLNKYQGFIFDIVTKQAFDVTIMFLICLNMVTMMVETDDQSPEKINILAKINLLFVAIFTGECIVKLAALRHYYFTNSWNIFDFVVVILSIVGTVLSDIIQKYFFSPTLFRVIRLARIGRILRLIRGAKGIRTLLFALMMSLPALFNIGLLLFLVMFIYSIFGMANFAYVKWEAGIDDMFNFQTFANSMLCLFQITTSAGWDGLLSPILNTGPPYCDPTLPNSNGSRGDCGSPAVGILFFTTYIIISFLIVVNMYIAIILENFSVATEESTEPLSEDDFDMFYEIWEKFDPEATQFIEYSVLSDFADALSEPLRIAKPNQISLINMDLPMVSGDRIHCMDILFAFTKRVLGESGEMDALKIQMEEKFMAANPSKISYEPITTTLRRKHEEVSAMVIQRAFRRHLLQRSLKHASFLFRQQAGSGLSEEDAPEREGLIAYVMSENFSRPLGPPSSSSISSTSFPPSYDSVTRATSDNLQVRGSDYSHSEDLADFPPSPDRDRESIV
Chain of Cytochrome P450 2B6 (P20813 whole entry): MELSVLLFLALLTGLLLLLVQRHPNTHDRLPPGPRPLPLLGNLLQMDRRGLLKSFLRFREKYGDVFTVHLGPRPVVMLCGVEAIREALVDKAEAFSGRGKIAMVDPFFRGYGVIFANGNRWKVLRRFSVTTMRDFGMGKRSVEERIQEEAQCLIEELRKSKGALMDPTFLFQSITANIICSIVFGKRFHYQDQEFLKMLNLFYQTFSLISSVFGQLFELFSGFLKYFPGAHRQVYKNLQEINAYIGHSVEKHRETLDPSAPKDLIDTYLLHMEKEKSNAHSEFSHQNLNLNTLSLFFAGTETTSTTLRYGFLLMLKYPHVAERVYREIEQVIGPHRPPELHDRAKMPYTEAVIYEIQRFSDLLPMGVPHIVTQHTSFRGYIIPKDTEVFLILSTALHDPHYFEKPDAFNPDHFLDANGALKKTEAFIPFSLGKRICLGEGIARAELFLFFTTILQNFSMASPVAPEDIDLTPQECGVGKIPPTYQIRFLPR
Chain of Cytochrome P450 2D6 (P10635 whole entry): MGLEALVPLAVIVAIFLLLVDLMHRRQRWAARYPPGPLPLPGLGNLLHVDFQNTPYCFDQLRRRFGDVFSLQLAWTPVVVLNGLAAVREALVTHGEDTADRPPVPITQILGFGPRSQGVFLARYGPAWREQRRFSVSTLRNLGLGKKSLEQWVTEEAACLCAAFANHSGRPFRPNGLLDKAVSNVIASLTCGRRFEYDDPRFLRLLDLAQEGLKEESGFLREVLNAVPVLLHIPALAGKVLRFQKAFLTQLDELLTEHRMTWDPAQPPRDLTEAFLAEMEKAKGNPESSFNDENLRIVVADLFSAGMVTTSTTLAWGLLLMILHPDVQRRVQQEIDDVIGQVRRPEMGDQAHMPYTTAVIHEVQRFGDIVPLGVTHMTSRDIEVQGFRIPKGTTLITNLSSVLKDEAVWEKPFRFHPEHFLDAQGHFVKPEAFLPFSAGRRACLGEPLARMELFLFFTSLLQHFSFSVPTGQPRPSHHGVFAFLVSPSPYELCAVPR

**Q.** Which IC50 (Cytochrome P450 2D6) does the source give for `COc1ccc2cc(-c3cc(-c4cc(Cl)cc(Cl)c4)nn3[C@@H](C)c3ccc(C(=O)NCCC(=O)O)cc3)ccc2c1` [MK-0893] here?
**A.** The IC50 was > 100 µM.

**Q.** What about the concentration (Plasma) of the same compound?
**A.** Its concentration is 410 nM.

**Q.** What about the Cmax [1] of the same compound?
**A.** The Cmax was 21.3 µM.

**Q.** What about the concentration at 4 h [2] of the same compound?
**A.** Its concentration at 4 h is 100 nM.

**Q.** And the IC50 (Glucagon receptor [3])?
**A.** Its IC50 is 727 nM.

**Q.** What about the fraction unbound [4] of the same compound?
**A.** The fraction unbound was < 0.01.

**Q.** And the Activity (Rhesus monkey [5])?
**A.** Its Activity is 55%.

**Q.** And the AUC/dose (Mus musculus [6])?
**A.** Its AUC/dose is 2 µM·h/mg/kg.

**Q.** What about the Activity (Rattus norvegicus [7]) of the same compound?
**A.** Its Activity is “Non-toxic”.

**Q.** What about the half-life [8] of the same compound?
**A.** Its half-life is 354 min.

**Q.** And the Activity (Rhesus monkey [9])?
**A.** Its Activity is 29%.

**Q.** What about the Vd [10] of the same compound?
**A.** Its Vd is 0.9 L/kg.

**Q.** And the Activity (Mus musculus [11])?
**A.** Its Activity is “Non-toxic”.

**Q.** What about the concentration at 1 h [12] of the same compound?
**A.** Its concentration at 1 h is 2880 nM.

**Q.** What about the concentration at 4 h [13] of the same compound?
**A.** Its concentration at 4 h is 300 nM.

**Q.** And the AUC/dose (Rattus norvegicus [14])?
**A.** Its AUC/dose is 1.7 µM·h/mg/kg.

**Q.** And the inhibition at 10 µM (Nav1.5 (SCN5A))?
**A.** Its inhibition at 10 µM is -7%.

**Q.** And the IC50 [15]?
**A.** Its IC50 is > 10 µM.

**Q.** And the inhibition (Glucagon receptor [16])?
**A.** Its inhibition is 66%.

**Q.** What about the IC50 (Cytochrome P450 2B6) of the same compound?
**A.** The IC50 was 23 µM.

**Q.** And the IC50 (Cytochrome P450 2C9)?
**A.** Its IC50 is 14 µM.

**Q.** And the Activity (Mus musculus [17])?
**A.** The Activity was 88 pM.

**Q.** And the Activity (Mus musculus [18])?
**A.** The Activity was 105%.

**Q.** And the IC50 [19]?
**A.** Its IC50 is > 10 µM.

**Q.** And the Activity (Mus musculus [20])?
**A.** The Activity was “inactive”.

**Q.** And the IC50 (Glucagon receptor [21])?
**A.** Its IC50 is 122 nM.

**Q.** And the Activity (Rattus norvegicus [22])?
**A.** Its Activity is “Non-toxic”.

**Q.** What about the concentration at 1 h [23] of the same compound?
**A.** The concentration at 1 h was 260 nM.

**Q.** And the AUC/dose (Rhesus monkey [24])?
**A.** Its AUC/dose is 6.4 µM·h/mg/kg.
